Source: ChEMBL document CHEMBL1921730, “The anti-malarial activity of bivalent imidazolium salts” (Bioorg Med Chem, 2011)
Calls of active or inactive are those of the source. The rule behind the calls is not given here.

Experiments:
[1] = Ratio of IC50 for CHO cells to IC50 for Plasmodium falciparum
[2] = test system: Plasmodium falciparum; experiment: Antiplasmodial activity against Plasmodium falciparum assessed as inhibition of parasite LDH activity after 72 hrs; format: functional, organism-based
Procedure, shortened: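 P. falciparum ItG grown in O+ human erythrocytes in RPMI-1640 with 10% human serum and 50 µM hypoxanthine. DMSO stocks (10 mg/mL) diluted two-fold serially; culture at 2% hematocrit and 2% parasitemia incubated 72 h at 37 °C under 95% N₂/3% CO₂/2% O₂. pLDH assay read at 595 nm after 1 h; IC50 by non-linear regression, mean ± SEM, n = 4; chloroquine positive control.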

[3] = test system: CHO; experiment: Cytotoxicity against CHO cells after 48 hrs by MTT assay; format: cell-based; details: Cricetulus griseus
Procedure, shortened: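 CHO cells grown in RPMI-1640 with 10% fetal calf serum, 25 mM HEPES and gentamicin, to 50% confluency, then given two-fold gradients from 10 mg/mL DMSO stocks; DMSO-only control. After 48 h, MTT (10 mg/mL) was added for 30 min, then DMSO; absorbance read at 650 nm. IC50 by non-linear regression of sigmoidal dose-response curves; four determinations, mean ± SEM.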

[4] = test system: Plasmodium berghei; experiment: Antiplasmodial activity against Plasmodium berghei […] by SYBR green 1 assay; format: functional, organism-based
Procedure, shortened: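 P. berghei blood from an infected mouse (5% parasitemia) obtained by cardiac puncture and washed 3 times in RPMI. Plated at 2% hematocrit in a two-fold compound gradient. Wells agitated at 24 h to release merozoites, then incubated a further 24 h. SYBR-Green I fluorescence read-out; IC50 from four independent determinations, mean ± SEM.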

[5] = test system: Plasmodium falciparum; experiment: Antiplasmodial activity against Plasmodium falciparum assessed as inhibition of merozoite invasion of RBCs at 20 uM after 48 hrs by SYBR green 1 fluorescence-based flow cytometry; format: functional, organism-based
Procedure, shortened: (§1)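 Sorbitol-synchronized ring-stage P. falciparum set to 5% parasitemia and 0.5% hematocrit, then treated for 48 h. An equal volume of RPMI-1640 with 0.2 µL/mL stock SYBR-Green was added for 1 h in the dark before flow cytometry (~200,000 events). Quadrant counts of parasitized, non-parasitized and small DNA-containing events were taken relative to total erythrocytes.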

[6] = test system: Plasmodium falciparum; experiment: Antiplasmodial activity against Plasmodium falciparum assessed as inhibition of parasite adherence to RBCs at 20 uM after 48 hrs by microscopic analysis; format: functional, organism-based
[7] = test system: Plasmodium berghei; experiment: Antiplasmodial activity against Plasmodium berghei infected in BALB/c mouse assessed as delay in onset of parasitemia at 60 ug/day infused once daily for 3 days by Giemsa staining relative to control; format: functional, organism-based
Procedure, shortened: (§2)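 Female Balb/c mice, 6–8 weeks old, infected with 10⁶ P. berghei on Day 0 and followed by Giemsa-stained blood films until parasites appeared. Then infused once daily for three days with 0.5 mL RPMI-1640 or compound in RPMI-1640; vehicle control 1% (v/v) DMSO in RPMI-1640; chloroquine 15 mg/kg/day as positive control. Parasitemia by Giemsa films; five mice per group.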

[8] = test system: Plasmodium falciparum; experiment: Antiplasmodial activity against Plasmodium falciparum 3D7 assessed as reduction in parasitemia measured between day 1 and day 2 relative to control; format: functional, organism-based
Procedure, shortened: (§3)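 P. falciparum 3D7 cultures synchronized at mature stage on Percoll one day before the start. Set to 1% hematocrit and 2% parasitemia, treated with 40 nM or 83 nM compound, and sampled every 24 h for 4 days. Parasitemia counted on Giemsa-stained smears. Controls: uninfected RBCs, untreated cultures, sulfated β-cyclodextrin sodium salt and chloroquine.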

[9] = test system: Plasmodium falciparum; experiment: Antiplasmodial activity against Plasmodium falciparum assessed as inhibition of merozoite invasion of RBCs at 0.2 mg/ml after 48 hrs by SYBR green 1 fluorescence-based flow cytometry; format: functional, organism-based; procedure, shortened: as §1
[10] = test system: Plasmodium falciparum; experiment: Antiplasmodial activity against Plasmodium falciparum assessed as inhibition of merozoite invasion of RBCs at 1 uM after 48 hrs by SYBR green 1 fluorescence-based flow cytometry; format: functional, organism-based; procedure, shortened: as §1
[11] = test system: Plasmodium falciparum; experiment: Antiplasmodial activity against Plasmodium falciparum 3D7 assessed as reduction in parasitemia at 83 nM measured between day 1 and day 2 relative to control; format: functional, organism-based; procedure, shortened: as §3
[12] = test system: Plasmodium berghei; experiment: Antiplasmodial activity against Plasmodium berghei infected in BALB/c mouse assessed as delay in onset of parasitemia at 75 ug/day infused once daily for 3 days by Giemsa staining relative to control; format: functional, organism-based; procedure, shortened: as §2
[13] = test system: Plasmodium falciparum; experiment: Antiplasmodial activity against Plasmodium falciparum 3D7 assessed as reduction in parasitemia at 40 nM measured between day 1 and day 2 relative to control; format: functional, organism-based; procedure, shortened: as §3
[14] = test system: Plasmodium berghei; experiment: Antiplasmodial activity against Plasmodium berghei infected in BALB/c mouse assessed as delay in onset of parasitemia infused once daily for 3 days by Giemsa staining relative to control
[15] = test system: Plasmodium berghei; experiment: Antiplasmodial activity against Plasmodium berghei infected in BALB/c mouse assessed as reduction in parasitemia at 15 mg/kg infused once daily for 4 days measured after 4 days by YOYO-1 staining based flow cytometry relative to control; set-up: scale not given: the % may be the effect or the level left

Structure (SMILES)	IC50 [2] [µM]	Ratio IC50 [1]	IC50 [3] [µM]	other results
c1cn(-c2ccc(-n3ccnc3)cc2)cn1	93	12	1110	
c1cn(CCCCCCCCCCCn2ccnc2)cn1	1.9	11	20	
C[n+]1ccn(CCCCCCCCCCn2cc[n+](C)c2)c1.[I-].[I-]	0.082	695	57	
C[n+]1ccn(CCCCCCCCCCCn2cc[n+](C)c2)c1.[I-].[I-]	0.0061	6885	42	IC50 [4]: 50 nM
CCC[n+]1ccn(CCCCCCCCCCCCn2cc[n+](CCC)c2)c1.[I-].[I-]	0.0008	97500	78	
C[n+]1ccn(CCCCCCCCCCCCn2cc[n+](C)c2)c1.[I-].[I-]	0.006	4333	26	inhibition [5]: inactive; inhibition [6]: Active
C[n+]1ccn(CCCCn2cc[n+](C)c2)c1.[I-].[I-]	67	1.8		
C[n+]1ccn(CCCCCCCCCCCCCCn2cc[n+](C)c2)c1.[I-].[I-]	0.0032	3438	11	
C[n+]1ccn(CCCCCCCCCCCCCn2cc[n+](C)c2)c1.[I-].[I-]	0.007	7286	51	Activity [7]: Active
c1cn(CCCCCCCCCCCCCCCCCCCCn2ccnc2)cn1	2.5	3.2	8	
[Br-].[Br-].c1ccc(C[n+]2ccn(-c3ccc(-c4ccc(-n5cc[n+](Cc6ccccc6)c5)cc4)cc3)c2)cc1	0.022	550	12.1	
O=S(=O)(O)OC[C@H]1O[C@@H]2O[C@H]3[C@H](O)[C@@H](O)[C@@H](O[C@H]4[C@H](O)[C@@H](O)[C@@H](O[C@H]5[C@H](O)[C@@H](O)[C@@H](O[C@H]6[C@H](O)[C@@H](O)[C@@H](O[C@H]7[C@H](O)[C@@H](O)[C@@H](O[C@H]8[C@H](O)[C@@H](O)[C@@H](O[C@H]1[C@H](O)[C@H]2O)O[C@@H]8COS(=O)(=O)O)O[C@@H]7COS(=O)(=O)O)O[C@@H]6COS(=O)(=O)O)O[C@@H]5COS(=O)(=O)O)O[C@@H]4COS(=O)(=O)O)O[C@@H]3COS(=O)(=O)O				Activity [8]: Active; inhibition [9]: Active
C[n+]1ccn(CCCCCCCCCCCCCCCn2cc[n+](C)c2)c1.[I-].[I-]	0.002	600	1.2	
c1cn(CCCCCCCCCCCCCCCCCCn2ccnc2)cn1	0.4	3	1.2	
Cl.Cl.c1cn(CCCCCCCCCCCCCn2ccnc2)cn1	0.56	5.4	3	
Cl.Cl.c1cn(CCCCCCCCCCn2ccnc2)cn1	9.2	1.6	15	
C[n+]1ccn(CCCCCCCCCCCCCCCCn2cc[n+](C)c2)c1.[I-].[I-]	0.0005	5400	2.7	
CCN(CC)CCCC(C)Nc1ccnc2cc(Cl)ccc12 (stereo unspecified)				Activity [8]: Active; inhibition [10]: Active
c1cn(CCCCCCCCCCCCCCCCn2ccnc2)cn1	0.65	2	1.3	
O=C(Cn1cc[n+](CC(=O)c2ccc(Cl)cc2)c1)c1ccc(Cl)cc1				inhibition [5]: inactive; inhibition [6]: Active; IC50 [4]: 4200 nM
c1cn(-c2ccc(-c3ccc(-n4ccnc4)cc3)cc2)cn1	3.1	9	27	
C[n+]1ccn(CCCCCCCCCCCCCCCCCCn2cc[n+](C)c2)c1.[I-].[I-]	0.0009	1556	1.4	
Cl.Cl.c1cn(CCCCn2ccnc2)cn1	1070	1.8	1900	
Cl.Cl.c1cn(CCCCCCn2ccnc2)cn1	90	10	899	
O=[N+]([O-])c1ccc(C[n+]2ccn(-c3ccc(-c4ccc(-n5cc[n+](Cc6ccc([N+](=O)[O-])cc6)c5)cc4)cc3)c2)cc1.[Br-].[Br-]	0.023	609	14	

Now from value to molecule, other results behind:

IC50 [2] [µM]	Structure (SMILES)	Ratio IC50 [1]	IC50 [3] [µM]	other results
0.07	C[n+]1cn(-c2ccc(-c3ccc(-n4c[n+](C)c5ccccc54)cc3)cc2)c2ccccc21.[I-].[I-]	1400	98	
6	Cl.Cl.c1cn(CCCCCCCCn2ccnc2)cn1	23	140	
0.18	C[n+]1ccn(Cc2ccc(-c3ccc(Cn4cc[n+](C)c4)cc3)cc2)c1.[I-].[I-]	694		
0.009	C[n+]1ccn(-c2ccc(-c3ccc(-n4cc[n+](C)c4)cc3)cc2)c1.[I-].[I-]	1000	9	
1.6	Cl.Cl.c1cn(CCCCCCCCCCCCCCn2ccnc2)cn1	2.8	4.4	
4.1	Cl.Cl.c1cn(CCCCCCCCCCCCn2ccnc2)cn1	0.3	1.4	
0.012	CC[n+]1ccn(CCCCCCCCCCCCn2cc[n+](CC)c2)c1.[I-].[I-]	2833	34	IC50 [4]: 120 nM
19	Cl.Cl.c1ncn(CCCCCCCCCCCCn2cncn2)n1	0.6	11.7	
4.9	Cl.Cl.c1cn(CCCOc2ccc(OCCCn3ccnc3)cc2)cn1	10	50	
4.7	C[n+]1ccn(CCCCCCCCn2cc[n+](C)c2)c1.[I-].[I-]	96		
0.045	C[n+]1ccn(CCCOc2ccc(OCCCn3cc[n+](C)c3)cc2)c1.[I-].[I-]	2511		IC50 [4]: 46 nM
2.6	C[n+]1ccn(CCCCCCn2cc[n+](C)c2)c1.[I-].[I-]	56		
11.2	C[n+]1ccn(-c2ccc(-n3cc[n+](C)c3)cc2)c1.[I-].[I-]	28		
0.93	Cl.Cl.c1cn(CCCCCCCCCCCCCCCn2ccnc2)cn1	3	2.8	
1.7	c1cn(Cc2ccc(-c3ccc(Cn4ccnc4)cc3)cc2)cn1	38	65	
0.008	C[n+]1cnn(CCCCCCCCCCCCn2c[n+](C)cn2)c1.[I-].[I-]	6500	52	Activity [11]: Active; Activity [12]: Active; Activity [13]: inactive; Activity [14]: 50%; inhibition [5]: inactive; inhibition [6]: Active; Activity [15]: 75%
0.0021	C[n+]1ccn(CCCCCCCCCCCCCCCCCCCCn2cc[n+](C)c2)c1.[I-].[I-]	667	1.4	
